Data: ChEMBL document CHEMBL3352067, “1,8-Naphthyridines IX. Potent anti-inflammatory and/or analgesic activity of a new group of substituted 5-amino[1,2,4]triazolo[4,3-a][1,8]naphthyridine-6-carboxamides, of some their Mannich base derivatives and of one novel substituted …” (Eur J Med Chem, 2014)
The source made the active and inactive calls. No cut-off for these calls is given here.

How the values were obtained:
Rattus norvegicus [1] = test: Antiinflammatory activity in Wistar rat assessed as inhibition of carrageenan-induced paw oedema at 25 mg/kg, po administered 1 hr prior to carrageenan challenge; assay type: functional
How it was run: (§1)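 Wistar rats (250–300 g, either sex), fasted overnight, dosed by oral gavage with compound suspended in 0.5% methylcellulose; controls got vehicle. Groups of 8–10. 1 h later 0.1 mL 1% carrageenan injected subcutaneously into hind paw plantar surface; paw volume measured by plethysmometer immediately and 3 h later. Inhibition calculated from swelling difference versus controls (control = 100).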

Mus musculus [2] = test: Antinociceptive activity in Swiss mouse assessed as inhibition of acetic acid-induced writhing at 100 mg/kg, po administered 1 hr prior to acetic acid challenge measured for 30 mins; assay type: functional
How it was run: (§2)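 Swiss mice (25–35 g, either sex), fasted overnight, given compound orally in 0.5% methylcellulose; controls received vehicle; groups of 8–10. Writhes, scored as complete extension of either hind limb, counted over 30 min after injection of the noxious agent. Percent inhibition derived from the difference in writhing between treated and control groups.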

Mus musculus [3] = test: Sedative activity in Swiss mouse assessed as inhibition of spontaneous locomotor activity at 100 mg/kg, po measured for 30 mins by open-field test; assay type: organism-based; design: dose 100 mg/kg, route oral; conditions: in vivo, 0.5 h
How it was run: (§3)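 Swiss mice (25-35 g, either sex), fasted overnight, given compound orally by gavage suspended in 0.5% methylcellulose; vehicle controls; groups of 8-10. Spontaneous locomotor activity recorded by videocamera with video-tracking as distance (m) travelled in 30 min; Student's t-test vs controls.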

Rattus norvegicus [4] = test: Antiinflammatory activity in Wistar rat assessed as inhibition of carrageenan-induced paw oedema at 100 mg/kg, po administered 1 hr prior to carrageenan challenge; assay type: functional; how it was run: as §1
Mus musculus [5] = test: Sedative activity in Swiss mouse assessed as inhibition of spontaneous locomotor activity at 50 mg/kg, po measured for 30 mins by open-field test; assay type: organism-based; design: dose 50 mg/kg, route oral; conditions: in vivo, 0.5 h; how it was run: as §3
Rattus norvegicus [6] = test: Antiinflammatory activity in Wistar rat assessed as inhibition of carrageenan-induced paw oedema at 50 mg/kg, po administered 1 hr prior to carrageenan challenge; assay type: functional; how it was run: as §1
Mus musculus [7] = test: Antinociceptive activity in Swiss mouse assessed as inhibition of acetic acid-induced writhing at 50 mg/kg, po administered 1 hr prior to acetic acid challenge measured for 30 mins; assay type: functional; how it was run: as §2
Mus musculus [8] = test: Antinociceptive activity in Swiss mouse assessed as inhibition of acetic acid-induced writhing at 25 mg/kg, po administered 1 hr prior to acetic acid challenge measured for 30 mins; assay type: functional; how it was run: as §2
Mus musculus [9] = test: Antinociceptive activity in Swiss mouse assessed as inhibition of acetic acid-induced writhing at 12.5 mg/kg, po administered 1 hr prior to acetic acid challenge measured for 30 mins; assay type: functional; how it was run: as §2
Mus musculus [10] = test: Sedative activity in Swiss mouse assessed as inhibition of spontaneous locomotor activity at 25 mg/kg, po measured for 30 mins by open-field test; assay type: organism-based; design: dose 25 mg/kg, route oral; conditions: in vivo, 0.5 h; how it was run: as §3
[11] = Antiplatelet activity in guinea pig platelet rich plasma assessed as inhibition of U46619-induced aggregation by aggregometry; assay type: functional, cell-free; conditions: Cavia porcellus
How it was run: (§4)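 Guinea pig blood drawn by cardiac puncture into 3.8% citrate (1:9). PRP obtained by spinning at 180 g for 15 min, PPP at 2000 g for 10 min. PRP preincubated 5 min at 37 °C with compound or DMSO (≤0.5% final), then aggregation triggered by U46619, ADP or arachidonic acid. Born turbidimetry at 37 °C with stirring; percent inhibition versus control; tested within 3 h.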

[12] = Antiplatelet activity in guinea pig platelet rich plasma assessed as inhibition of ADP-induced aggregation by aggregometry; assay type: functional, cell-free; conditions: Cavia porcellus; how it was run: as §4
[13] = Antiplatelet activity in guinea pig platelet rich plasma assessed as inhibition of arachidonic acid-induced aggregation by aggregometry; assay type: functional, cell-free; conditions: Cavia porcellus; how it was run: as §4
Rattus norvegicus [14] = test: Antiinflammatory activity in Wistar rat assessed as inhibition of carrageenan-induced paw oedema at 0.8 mg/kg, po administered 1 hr prior to carrageenan challenge; assay type: functional; how it was run: as §1
Rattus norvegicus [15] = test: Antiinflammatory activity in Wistar rat assessed as inhibition of carrageenan-induced paw oedema at 3.12 mg/kg, po administered 1 hr prior to carrageenan challenge; assay type: functional; how it was run: as §1
Rattus norvegicus [16] = test: Antiinflammatory activity in Wistar rat assessed as inhibition of carrageenan-induced paw oedema at 6.25 mg/kg, po administered 1 hr prior to carrageenan challenge; assay type: functional; how it was run: as §1
Rattus norvegicus [17] = test: Antiinflammatory activity in Wistar rat assessed as inhibition of carrageenan-induced paw oedema at 1.6 mg/kg, po administered 1 hr prior to carrageenan challenge; assay type: functional; how it was run: as §1
J774 = test: Antiinflammatory activity in mouse J774 cells assessed as inhibition of LPS-induced NO production at 100 uM after 6 hrs by Griess assay; assay type: functional, cell-based
How it was run: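 J774 murine macrophages grown in DMEM with 10% FBS and 2 mM glutamine at 37 °C, 5% CO2. Cells plated at 2.5 × 10⁵/mL, left to adhere overnight, and the medium refreshed. Compound added together with LPS. Supernatants taken after 6 h; nitrite measured with Griess reagent (10 min) as absorbance at 540 nm, with fresh medium as blank.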

Rattus norvegicus [18] = test: Antiinflammatory activity in Wistar rat assessed as inhibition of carrageenan-induced paw oedema at 12.5 mg/kg, po administered 1 hr prior to carrageenan challenge; assay type: functional; how it was run: as §1
Rattus norvegicus [19] = test: Acute gastrolesivity in Wistar rat assessed as stomach lesions at 100 mg/kg, po measured after 5 hrs; assay type: toxicity, organism-based; design: dose 100 mg/kg, route oral; conditions: in vivo
How it was run: (§5)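 Wistar rats (250-300 g, either sex), fasted overnight, dosed by oral gavage in 0.5% methylcellulose (1 mL 100 g^-1); groups of 8-10. Stomachs excised 5 h post-dose, fixed with 2% formalin, opened along greater curvature, examined by stereomicroscope by blinded observer. Read-out: number of rats with gastric damage over number treated.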

Mus musculus [20] = test: Sedative activity in Swiss mouse assessed as inhibition of spontaneous locomotor activity at 12.5 mg/kg, po measured for 30 mins by open-field test; assay type: organism-based; design: dose 12.5 mg/kg, route oral; conditions: in vivo, 0.5 h; how it was run: as §3
Mus musculus [21] = test: Antinociceptive activity in Swiss mouse assessed as inhibition of acetic acid-induced writhing at 6.25 mg/kg, po administered 1 hr prior to acetic acid challenge measured for 30 mins; assay type: functional; how it was run: as §2
Rattus norvegicus [22] = test: Acute gastrolesivity in Wistar rat assessed as stomach lesions at 10 mg/kg, po measured after 5 hrs; assay type: toxicity, organism-based; design: dose 10 mg/kg, route oral; conditions: in vivo; how it was run: as §5

SMILES | inhibition in vivo at 25 mg/kg (Rattus norvegicus [1]) [%] | inhibition in vivo at 100 mg/kg (Mus musculus [2]) [%] | Activity (Mus musculus [3]) | inhibition in vivo at 100 mg/kg (Rattus norvegicus [4]) [%] | inhibition in vivo at 50 mg/kg (Rattus norvegicus [6]) [%] | inhibition in vivo at 50 mg/kg (Mus musculus [7]) [%] | inhibition in vivo at 25 mg/kg (Mus musculus [8]) [%] | also measured
CCc1nnc2c(C(=O)N(CC)CC)c(N3CCN(C)CC3)c3cccnc3n12 | 22 | 95 | Toxic | 39 | 29 | 81 | 10 | Activity (Mus musculus [5]): Toxic
CCN(CC)C(=O)c1c(N2CCN(C)CC2)c2cccnc2n2c(CN3CCN(C)CC3)nnc12 |  | 0 |  | 0 |  |  |  | 
CCN(CC)C(=O)c1c(N2CCN(CCO)CC2)c2cccnc2n2c(C(C)C)nnc12 |  | 85 | Toxic | 0 |  | 96 | 48 | inhibition in vivo at 12.5 mg/kg (Mus musculus [9]): 13%; Activity (Mus musculus [5]): Toxic; Activity (Mus musculus [10]): Toxic
CC(=O)Oc1ccccc1C(=O)O [ASPIRIN] |  |  |  |  |  |  |  | IC50 [11]: > 500 µM; IC50 [12]: > 500 µM; IC50 [13]: 45 µM
CCN(CC)C(=O)c1c(N2CCN(C)CC2)c2cccnc2n2c(CN3CCOCC3)nnc12 |  | 37 |  | 8 |  |  |  | 
CCN(CC)C(=O)c1c(NC(C)C)c2cccnc2n2c(CN3CCOCC3)nnc12 |  | 0 |  | 0 |  |  |  | 
CCNC(=O)c1c(NC(C)C)c2cccnc2n2c(C(C)C)nnc12 | 57 | 66 | Toxic | 80 | 72 | 64 | 15 | inhibition in vivo at 0.8 mg/kg (Rattus norvegicus [14]): 0%; inhibition in vivo at 3.12 mg/kg (Rattus norvegicus [15]): 31%; inhibition in vivo at 6.25 mg/kg (Rattus norvegicus [16]): 40%; inhibition in vivo at 1.6 mg/kg (Rattus norvegicus [17]): 31%; IC50 [11]: 89 µM; inhibition (J774): inactive; IC50 [12]: 281 µM; inhibition in vivo at 12.5 mg/kg (Rattus norvegicus [18]): 54%; IC50 [13]: 24 µM; Activity (Rattus norvegicus [19]): Non-toxic
CC(C)NC(=O)c1c(NC(C)C)c2cccnc2n2c(C(C)C)nnc12 | 9 | 0 |  | 34 | 33 |  |  | 
CCN(CC)C(=O)c1c(NCC(C)C)c2cccnc2n2c(=O)cc(C)nc12 |  | 71 |  | 15 |  | 54 | 0 | 
CCN(CC)C(=O)c1c(NC(C)C)c2cccnc2n2c(CN3CCN(C)CC3)nnc12 |  | 0 |  | 13 |  |  |  | 
CCN1CCN(c2c(C(=O)N(CC)CC)c3nnc(C(C)C)n3c3ncccc23)CC1 | 36 | 100 | Toxic | 31 | 35 | 74 | 72 | inhibition in vivo at 6.25 mg/kg (Rattus norvegicus [16]): 8%; inhibition in vivo at 12.5 mg/kg (Mus musculus [9]): 50%; Activity (Mus musculus [5]): Toxic; Activity (Mus musculus [20]): Toxic; inhibition in vivo at 12.5 mg/kg (Rattus norvegicus [18]): 31%; Activity (Mus musculus [10]): Toxic; inhibition in vivo at 6.25 mg/kg (Mus musculus [21]): 0%
COc1ccc2c(c1)c(CC(=O)O)c(C)n2C(=O)c1ccc(Cl)cc1 [INDOMETHACIN] |  |  |  |  |  |  |  | Activity (Rattus norvegicus [22]): Toxic
CNC(=O)c1c(NC(C)C)c2cccnc2n2c(C(C)C)nnc12 |  | 67 | Toxic | 50 | 3 | 11 |  | 
CCNC(=O)c1c(NC(CC)CC)c2cccnc2n2c(C(C)C)nnc12 | 30 | 34 |  | 60 | 35 | 41 | 0 | inhibition in vivo at 12.5 mg/kg (Rattus norvegicus [18]): 12%
CCCNC(=O)c1c(NC(C)C)c2cccnc2n2c(C(C)C)nnc12 | 70 | 0 |  | 72 | 63 | 0 |  | inhibition in vivo at 6.25 mg/kg (Rattus norvegicus [16]): 19%; inhibition in vivo at 12.5 mg/kg (Rattus norvegicus [18]): 44%
